Measurements as given in paper PMC6601336 (ACS chemical biology, 2019).
Positions count from the first letter of the chain named.

Columns and labels:
luciferase = assay: Off-target inhibition of luciferase in the E. coli lasB-lux reporter strain; format: cell-based; settings: high concentrations (>10 μM)
LasR T75V/Y93F/A127W = molecular target: T1, LasR T75V/Y93F/A127W (Pseudomonas aeruginosa, UniProt P25084, A127W/T75V/Y93F); assay: E. coli lasB-lux reporter assay, LasR T75V/Y93F/A127W; format: cell-based; settings: read-out: EC50 in the plasB-lux assay; LasR T75V/Y93F/A127W; NR = non-responsive
T1 sequence (P25084 1-239 T75V/Y93F/A127W): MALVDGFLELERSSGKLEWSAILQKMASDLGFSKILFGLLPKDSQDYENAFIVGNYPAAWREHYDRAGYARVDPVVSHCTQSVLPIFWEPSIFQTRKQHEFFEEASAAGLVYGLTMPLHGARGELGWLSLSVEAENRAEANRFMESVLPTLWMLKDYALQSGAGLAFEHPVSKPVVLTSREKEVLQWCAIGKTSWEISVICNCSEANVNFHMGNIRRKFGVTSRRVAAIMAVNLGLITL

pyocyanin production = settings: cited from earlier work
WT LasR LBD = molecular target: T2, WT LasR LBD (Pseudomonas aeruginosa, UniProt P25084); assay: Protein solubility assay, WT LasR LBD produced in E. coli; format: cell-based; settings: induction at 25°C; 10 μM compound
T2 sequence (P25084 1-173 limits assumed): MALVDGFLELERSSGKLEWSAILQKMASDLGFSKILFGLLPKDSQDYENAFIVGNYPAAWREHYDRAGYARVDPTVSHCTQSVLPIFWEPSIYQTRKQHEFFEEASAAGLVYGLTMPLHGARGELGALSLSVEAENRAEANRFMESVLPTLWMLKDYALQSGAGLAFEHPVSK
Method in brief: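 E. coli BL21(DE3) with plasmid-borne 6xHis-WT LasR LBD were grown overnight, diluted 1:500 in LB with ampicillin and grown to OD600 0.5. Cells were induced with 1 mM IPTG plus test compound at 10 μM final, then shaken 4 h at 25°C or 37°C. Whole-cell lysate and soluble fractions were compared by band intensity. Fraction soluble = soluble band / whole-cell lysate band.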

LasR = settings: cited from earlier work
LasR T75V/Y93F = molecular target: T3, LasR T75V/Y93F (Pseudomonas aeruginosa, UniProt P25084, T75V/Y93F); assay: E. coli lasB-lux reporter assay, LasR T75V/Y93F; format: cell-based; settings: read-out: EC50 in the plasB-lux assay; LasR T75V/Y93F
T3 sequence (P25084 1-239 T75V/Y93F): T1 sequence (P25084 1-239 T75V/Y93F/A127W) with W127A

LasR A127W = molecular target: T4, LasR A127W (Pseudomonas aeruginosa, UniProt P25084, A127W); assay: E. coli lasB-lux reporter assay, LasR A127W; format: cell-based; settings: read-out: EC50 in the plasB-lux assay, NR = non-responsive
T4 sequence (P25084 1-239 A127W): T1 sequence (P25084 1-239 T75V/Y93F/A127W) with V75T, F93Y

LasR Y93F = molecular target: T5, LasR Y93F (Pseudomonas aeruginosa, UniProt P25084, Y93F); assay: E. coli lasB-lux reporter assay, LasR Y93F; format: cell-based; settings: read-out: EC50 in the plasB-lux assay; LasR Y93F; NR = non-responsive
T5 sequence (P25084 1-239 Y93F): T1 sequence (P25084 1-239 T75V/Y93F/A127W) with V75T, W127A

LasR T75V = molecular target: T6, LasR T75V (Pseudomonas aeruginosa, UniProt P25084, T75V); assay: E. coli lasB-lux reporter assay, LasR T75V; format: cell-based; settings: read-out: EC50 in the plasB-lux assay; LasR T75V; NR = non-responsive
T6 sequence (P25084 1-239 T75V): T1 sequence (P25084 1-239 T75V/Y93F/A127W) with F93Y, W127A

LasR Y93F/A127W = molecular target: T7, LasR Y93F/A127W (Pseudomonas aeruginosa, UniProt P25084, A127W/Y93F); assay: E. coli lasB-lux reporter assay, LasR Y93F/A127W; format: cell-based; settings: read-out: EC50 in the plasB-lux assay; LasR Y93F/A127W; NR = non-responsive
T7 sequence (P25084 1-239 Y93F/A127W): T1 sequence (P25084 1-239 T75V/Y93F/A127W) with V75T

For “meta-bromo-thiolactone [mBTL, reference compound]”, the “off-target inhibition of luciferase” value (luciferase) is given as “caused off-target inhibition of luciferase”, the EC50 (LasR T75V/Y93F/A127W) is given as 10 nM and the effect on pyocyanin (pyocyanin production) is given as “inhibiting pyocyanin”. For the same substance, the “soluble WT LasR LBD” value (WT LasR LBD) was “yielded soluble WT LasR LBD”, the “activity on LasR” value (LasR) was “is a LasR agonist” and the EC50 (LasR T75V/Y93F) was 10 nM. It also gave an EC50 (LasR A127W) of 60 nM, an EC50 (LasR Y93F) of 10 nM and an EC50 (LasR T75V) of 6 nM. The EC50 (LasR Y93F/A127W) was 9 nM.
